One may read the inhibition in vivo as the change of the read-out against control, counted positive when it falls.

From ChEMBL document CHEMBL3286239, “Synthesis and biological evaluation of novel naphthalene compounds as potential antidepressant agents” (Eur J Med Chem, 2014) come the findings set out here.

Molecules are shown by their SMILES. The source made the active and inactive calls. The rule behind the calls is not given here.

Data set [1] has as its system PC-12. Briefly: Neuroprotective activity against rat PC12 cells assessed as protection against corticosterone- induced lesion at 1.25 uM after 1 day by MTT assay. Type of data set: functional. Put shortly:
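Low-differentiated PC12 cells at 1×10^4/well in DMEM with 5% heat-inactivated horse serum and 10% FBS for 24 h. Then 200 μM corticosterone plus compound at 1.25 μM for 1 day. MTT 0.5 mg/ml final for 4 h, formazan in DMSO, A570. Protection rate = (A_drug − A_corticosterone)/A_corticosterone ×100; mean ± S.D. of six independent experiments.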

In data set [2] the test system is PC-12. Briefly: Neurorestorative activity against H2O2-induced oxidant injury in rat PC12 cells assessed as restorative rate at 20 uM measured after 48 hrs pretreated with 200 uM H2O2 for 1 hr by MTT assay. In kind it is functional. Put shortly:
(§1)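 PC12 cells at 1×10^4/well in DMEM with 10% FBS and 5% horse serum for 24 h. Exposed to 200 μM H₂O₂ for 1 h, washed twice with PBS, then compound (10, 20 or 40 μM) in DMEM for 48 h. MTT 0.5 mg/ml final for 4 h, DMSO solubilization, A570. Restoration rate from absorbance relative to injured control; mean ± S.D. of six independent experiments.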

Data set [3] concerns Mus musculus. Briefly: Antidepressant-like activity in C57 mouse assessed as reduction in immobility time at 32 mg/kg, ip administered from day 2 to 15 measured on 2nd and 15th day 30 mins after drug challenge by forced swim test. Type of data set: functional. The following applies: route intraperitoneal. The method in brief: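 Male C57 mice (20–24 g), 10 per group. Day 1: 15 min pre-swim in a cylinder (20 cm diameter) with 15 cm water at 22–25 °C. Days 2–15: daily i.p. 32 mg/kg in 30% β-cyclodextrin. On days 2 and 15, a 6 min swim 30 min after dosing. Immobility (speed <20 mm/s) scored over the last 4 min from video. Mean ± S.D.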

Data set [4] deals with PC-12. The data set is described as follows: Neurorestorative activity against H2O2-induced oxidant injury in rat PC12 cells assessed as restorative rate at 40 uM measured after 48 hrs pretreated with 200 uM H2O2 for 1 hr by MTT assay. Type of data set: functional. The method in brief:
as §1
On the technique in general: Tetrazolium assays rely on reduction of a dye to a coloured formazan, in cell work by metabolically active cells.

The subject of data set [5] is Mus musculus. Briefly: Toxicity in C57 mouse assessed as increase in spontaneous locomotor activity at 32 mg/kg, ip for 14 days by open field test. In kind it is organism-based. More on the design: dose 32 mg/kg, route intraperitoneal. To be noted: in vivo, 336 h. Put shortly:
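Male C57 mice (20–24 g), 10 per group, 12 h light/dark cycle, food and water ad libitum. Dosed i.p. at 32 mg/kg daily for 14 days, then total distance travelled measured in an open field arena.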

Data set [6] has as its system PC-12. Briefly: Neurorestorative activity against H2O2-induced oxidant injury in rat PC12 cells assessed as restorative rate at 10 uM measured after 48 hrs pretreated with 200 uM H2O2 for 1 hr by MTT assay. In kind it is functional. Put shortly: as §1
A short description of data set [7]: Cytotoxicity against human L02 cells as inhibition of cell viability at 80 uM after 24 hrs by MTT assay. In kind it is cell-based. The following applies: for cytotoxicity at 24 h, 80 µM: L02 cells, read-out: INH.
Data set [8] in a line: (§2) Cytotoxicity against human HEK293 cells as inhibition of cell viability at 80 uM after 24 hrs by MTT assay. In kind it is cell-based. The following applies: HEK293 cells, read-out: INH.
Data set [9] has as its system PC-12. The data set is described as follows: Neuroprotective activity against corticosterone- induced morphological change in rat PC12 cells assessed as decrease in shrunk axons at 1.25 uM after 24 hrs by inverted microscopic analysis. Type of data set: functional, cell-based. The method in brief:
(§3)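 PC12 cells seeded at 1×10^6 cells/mL and grown 1 d. Exposed to corticosterone 0.2 mM with or without drug at 1.25 μM for 24 h. Photographed by inverted microscope in three random fields per group. Cells with shrunk axons and cycloid shape counted as injured, normal neuron-like cells counted separately, using computer-assisted image analysis.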

The subject of data set [10] is PC-12. Briefly: Neuroprotective activity against corticosterone- induced morphological change in rat PC12 cells assessed as decrease in cycloid shape at 1.25 uM after 24 hrs by inverted microscopic analysis. Type of data set: functional, cell-based. The method in brief:
as §3

The subject of a further data set is HEK293. Described as §2. Type of data set: cell-based. The following applies: hek293, 24 h, 80 µM.

With `CNCCC(Oc1ccc(C(F)(F)F)cc1)c1ccccc1` (centres undefined) [FLUOXETINE], the values for the Activity in the data set on PC-12 [1], with Mus musculus [5] and in the data set on PC-12 [6] were 19.7%, 66.4% and 2.8%, respectively. Besides, the result with PC-12 [2] and in the data set on PC-12 [4] was inactive. Further, in the data set with Mus musculus [3], the inhibition in vivo at 32 mg/kg came to 50.7%.

Turning to `COc1ccc2cccc(CCNC(=O)C3CN(C(=O)c4ccco4)C3)c2c1`, the Activity in the data set on PC-12 [1] is on record as 38.8%. Moreover, the result in the data set with PC-12 [2], with PC-12 [4] and with PC-12 [6] was inactive. Also, the inhibition in vivo at 32 mg/kg in the data set with Mus musculus [3] amounted to 36.2%. In addition, the cytotoxicity at 24 h, 80 µM in [7] is 3.2%; in data set [8] it was 26.4%.

Turning to `COc1ccc2cccc(CCNC(=O)C3CN(C(=O)C(F)(F)F)C3)c2c1`, the Activity in the data set with PC-12 [1] is listed as 43.5%; in the data set with Mus musculus [5] it was 88.5%; in the data set on HEK293, “Non-toxic”. Besides, the outcome with PC-12 [2], with PC-12 [4] and in the data set with PC-12 [6] was inactive. Moreover, the inhibition in vivo at 32 mg/kg with Mus musculus [3] amounted to 58.4%. In addition, the cytotoxicity at 24 h, 80 µM in [7] worked out at 2.6%. In addition, the inhibition entry with PC-12 [9] and in the data set on PC-12 [10] was “Active” each time.

With `COc1ccc2cccc(CCNC(C)=O)c2c1` [AGOMELATINE], the Activity came out at 26.2% with PC-12 [1], 2.7% in the data set on PC-12 [2] and 85.3% in the data set on Mus musculus [5]. Also, the inhibition in vivo at 32 mg/kg in the data set with Mus musculus [3] came out at 8.4%. The outcome with PC-12 [4] and in the data set with PC-12 [6] was inactive.

With `COc1ccc(C(=O)N2CC(C(=O)NCCc3cccc4ccc(OC)cc34)C2)cc1`, the result in the data set on PC-12 [1], in the data set with PC-12 [2], in the data set on PC-12 [4] and in the data set on PC-12 [6] was inactive. The cytotoxicity at 24 h, 80 µM in data set [7] amounted to 7.8%; in [8], 8.9%.

With `COc1ccc2cccc(CCNC(=O)C3CN(C(=O)N(C)C)C3)c2c1`, the outcome with PC-12 [1] and in the data set with PC-12 [6] was inactive. For the same compound, the Activity with PC-12 [2] is 1.2%; in [7] (l02, 24 h, 80 µM) it was “Non-toxic”; in the data set on PC-12 [4], 4.3%. In addition, the cytotoxicity at 24 h, 80 µM in data set [8] was found to be 2.5%.

For `COc1ccc2cccc(CCNC(=O)C3CN(C(=O)c4ccncc4Cl)C3)c2c1`, the outcome with PC-12 [1], in the data set with PC-12 [2] and in the data set on PC-12 [6] was inactive. For the same compound, the cytotoxicity at 24 h, 80 µM in data set [7] is 4.8%; in data set [8], 17.3%. In addition, in the data set with PC-12 [4], the Activity worked out at 2.1%.

Consider `COc1ccc2cccc(CCNC(=O)C3CN(C(=O)c4ccc(C#N)cc4)C3)c2c1`, for which the Activity in the data set with PC-12 [1] is on record as 25.8%. The result in the data set with PC-12 [2], with PC-12 [4] and with PC-12 [6] was inactive. Further, the figures for the cytotoxicity at 24 h, 80 µM in data set [7] and in data set [8] were 1% and 17.5%, respectively.

In the case of `COc1ccc2cccc(CCNC(=O)C3CN(C(=O)c4ccc(Cl)cc4)C3)c2c1`, the Activity is 39.2% in the data set on PC-12 [1], 4.7% with PC-12 [4] and 0.3% in the data set on PC-12 [6]. Besides, the outcome in the data set with PC-12 [2] was inactive. Moreover, in the data set on Mus musculus [3], the inhibition in vivo at 32 mg/kg was 49.1%. Moreover, the figures for the cytotoxicity at 24 h, 80 µM in [7] and in data set [8] were 5.9% and 11.8%, respectively. Besides, the inhibition entry in the data set with PC-12 [9] and with PC-12 [10] was “Active” each time.

As for `COc1ccc2cccc(CCNC(=O)C3CN(C(C)=O)C3)c2c1`, the outcome in the data set on PC-12 [1] and in the data set on PC-12 [6] was inactive. Also, the Activity is 0.6% in the data set with PC-12 [2] and 1% with PC-12 [4]. The cytotoxicity at 24 h, 80 µM in [7] came to 2.3%; in data set [8], 6.2%.

For `COc1ccc2cccc(CCNC(=O)C3CN(S(C)(=O)=O)C3)c2c1`, the Activity with PC-12 [1] stood at 1.4%; with PC-12 [4] it was 3.7%; in the data set on PC-12 [6], 0.9%. In addition, the result in the data set on PC-12 [2] was inactive. Also, the cytotoxicity at 24 h, 80 µM came to 4.4% in data set [7] and 8.5% in data set [8].
